Source: PubChem BioAssay (several laboratories)
An excerpt weighted towards active compounds, which were near 2.3% of everything screened.
TWEAK Fn14 block = TWEAK-Fn14 signaling inhibition; TWEAK-stimulated Fn14 reporter cells, luciferase luminescence, 8 h; inhibition, % at 10 µM; actives 2% (n = 360,000); in the data active = inhibition above about 50%
EWS-Fli inh = blocks EWS/Fli oncoprotein-driven transcription; A673 NR0B1-luciferase reporter, viability-normalised; inhibition, % at 12.6 µM; actives 0.67% (n = 350,000);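 active = mean inhibition of at least 50% after viability correction, with every replicate also passing that limit; inconclusive = mean reaches 50% but only one of two replicates passes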;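 also: firefly luciferase signal divided by Alamar Blue viability fluorescence both relative to DMSO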
TROY signal inh = blocks TROY-dependent signaling in reporter cells | Q293 LMP1-TROYcd NF-kB luciferase reporter, 4 h | inhibition, % at 10 µM | actives 0.98% (n = 360,000);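 active = compounds whose plate-normalised and pattern-corrected inhibition of the luciferase reporter signal at the single screening dose is 50% or more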
LGR2 antag = inhibitors of bursicon-induced Drosophila LGR2 receptor cAMP signaling. HEK293 LGR2, CRE-luciferase, bursicon-stimulated, 4 h. inhibition, % at 9.99 µM. actives 0.35% (n = 380,000). AID 720647;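 active = drop in luminescence signal, shown as inhibition above about 50% in the replicate tests, limit read from the data, passing the limit was not always enough; inconclusive = probably only some replicates passing the limit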;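 also: agonist challenge used bursicon conditioned medium at about half maximal strength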
FN deposition inh = fibronectin deposition inhibition; AH1F fibroblasts, Alexa488-fibronectin deposition fluorescence, overnight; inhibition, % at 12.6 µM; actives 0.086% (n = 350,000); AID 743247;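 active = mean inhibition across replicates of 30% or more, regardless of how many single replicates reach that level; inconclusive = mean under 30% yet at least half of replicates reach 30%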;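 also: positive control wells lacked labelled fibronectin entirely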
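Material – AH1F fibroblast monolayer, labelled fibronectin deposition · Reagent – labelled fibronectin 24 nM · Timing – 1 h adhesion, overnight exposure · Measured by – fluorescence at 485 nm excitation, 525 nm emission · Read-out – inhibition of fibronectin deposition signal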
XiGFP reactiv = reactivates the inactive X chromosome in mouse fibroblasts; XiGFP mouse fibroblasts, % GFP-positive cells imaging, 3 d; cells co-treated with 5-aza-dC sensitizer; scaled so ellipticine positive control = 100%; actives 0.055% (n = 360,000); activation, % at 7.58 µM;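 active = mean normalized replicate activation at least 10% and every replicate at or above 10%; inconclusive = only one of the two criteria met; inactive = mean below 10% and not all replicates reach 10%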;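 also: 0% = median of on-plate neutral control wells and 100% = ellipticine 6 µM median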
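Material: XiGFP fibroblasts, SV40-immortalized; Buffer or medium: DMEM containing 5-aza-dC; Compound dosing: single point; Times: 3 days compound exposure.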
Starred values were filed as active, the others as inactive; ? = inconclusive; . = not tested or not shown.

SMILES	TWEAK Fn14 block	EWS-Fli inh	TROY signal inh	LGR2 antag	FN deposition inh	XiGFP reactiv
CC(C)NC(=O)N[C@@H]1CC[C@H](CCNC(=O)C2CCCC2)O[C@@H]1CO	.	-4.3	.	-2.5	-3.8	0.0
COc1ccc2cc3c(N)nn(C(=O)Cc4c[nH]c5ccccc45)c3nc2c1	94.7*	21.9	67.0*	87.8*	12.9	0.4
NC(=O)NCC#Cc1ccc2c(c1)[C@]1(C(=O)N2)[C@H](c2ccc(O)cc2)N2[C@H](c3ccccc3)[C@H](c3ccccc3)OC(=O)[C@H]2[C@@H]1C(N)=O	.	-0.7	.	.	.	.
COc1ccc(/C=N/Nc2cc(C)nc3ccc(Br)cc23)cc1	-50.6	48.4	-5.6	92.7*	2.7	0.0
Cc1ccc(C)c(-c2nc3cc(N)ccc3o2)c1	66.6*	.	.	.	.	.
C[C@@H]1CN([C@@H](C)CO)C(=O)c2cc(NC(=O)Nc3ccccc3)ccc2O[C@@H](C)CCCCO[C@@H]1CN(C)Cc1ccncc1	.	.	.	12.4	2.6	0.3
COc1ccc(C(=O)C(CN2CCOCC2)c2ccccc2)cc1F (stereo unspecified)	28.9	.	17.7	.	.	.
C[C@@H]1CN([C@H](C)CO)C(=O)Cc2cc(NS(=O)(=O)c3cccs3)ccc2O[C@H]1CN(C)Cc1ccc2c(c1)OCO2	.	-3.5	.	-5.9	.	0.0
O=C(N/N=C/c1ccc(-c2ccccc2Cl)o1)c1ccccc1	-23.5	.	-16.6	-45.8	4.5	0.0
Cc1ccc(NC(=O)C(C)N2C(=O)c3ccccc3C2=O)cc1S(=O)(=O)N1CCOCC1 (stereo unspecified)	17.4	-9.4	63.6*	11.7	-9.7	0.3
CC1(C)CC(=O)C/C(=N/Nc2nc3ccccc3s2)C1	69.3*	9.3	63.4*	3.2	4.8	0.4
C[C@H]1CN([C@@H](C)CO)C(=O)Cc2cc(NS(=O)(=O)c3ccc(Cl)cc3)ccc2O[C@@H]1CN(C)Cc1ccc(Oc2ccccc2)cc1	.	60.2*	.	16.5	15.9	0.6
C[C@@H]1CN([C@H](C)CO)C(=O)c2cccc(NS(=O)(=O)c3cccs3)c2O[C@@H]1CN(C)C	.	-4.8	.	-12.2	0.1	-0.1
Cc1c(C=NNc2ccccc2)[nH]c(=O)[nH]c1=O	-10.4	16.9	-2.7	6.8	4.8	0.0
COc1cc(NC(=O)Nc2ccccc2)c(OC)cc1NC(=O)CN1CCCCC1	78.0*	.	.	.	.	.
O=S(=O)(Nc1ccccc1F)c1ccc(Cl)nc1	17.4	-5.0	14.1	6.6	-1.1	0.0
O=C(CN1c2ccccc2Sc2ccccc21)NNC(=O)Nc1ccc(Cl)c(Cl)c1	23.2	20.7	59.3*	.	-7.1	0.0
Cn1c(N)c(C(=O)COC(=O)c2ccccc2C(=O)c2ccccc2)c(=O)n(C)c1=O	20.8	2.3	8.8	-3.4	1.2	0.2
O=C(OCC(=O)N1CCCC1=O)c1nc(Cl)c(Cl)c(Cl)c1Cl	90.8*	4.0	55.9*	-12.6	.	0.5
Cc1ccc(-c2csc3nc[nH]c(=S)c23)cc1	25.7	.	11.6	17.1	-10.2	0.2
Nc1ccc2nc(NC(=O)C3CCCCC3)sc2c1	-2.2	-35.4	-41.8	-370.3	-6.7	0.2
CCN1CCN(Cc2ccc(NC(=O)c3cccc(-c4ccc5nc(NC(=O)C6CC6)sc5n4)c3)cc2C(F)(F)F)CC1	.	37.4	.	76.3*	-0.5	0.6
C=CCn1c(SCC(=O)Nc2sccc2C(N)=O)nc2sc(C)c(C)c2c1=O	49.4	.	51.0*	.	8.6	.
O=C(COc1ccccc1)NC(=S)N1CCc2ccccc21	-10.8	-13.9	-12.2	.	-4.4	0.0
O=C(c1ccc2c(c1)OCO2)N1CC(=O)N2[C@H](CO)[C@H](c3ccc(C#CC4CCCC4)cc3)[C@@H]2C1	.	3.0	.	-3.3	.	0.0
SMILES	TWEAK Fn14 block	EWS-Fli inh	TROY signal inh	LGR2 antag	FN deposition inh	XiGFP reactiv
COc1ccc(-c2cc(C(=O)NN)[nH]n2)cc1	53.3*	-5.2	41.0	-14.3	4.0	0.1
C[C@H]1CN([C@@H](C)CO)C(=O)Cc2cc(NC(=O)Nc3ccc4c(c3)OCO4)ccc2O[C@H]1CN(C)S(=O)(=O)c1ccccc1	.	55.2*	.	12.2	12.9	-0.4
CN(C)c1ccc(N=Nc2cccc(F)c2)cc1	51.7*	-95.8	18.6	31.8	2.5	0.0
CCN1CCN(Cc2ccc(NC(=O)c3ccc(C)c(NC(=O)c4ccc5n[nH]nc5c4)c3)cc2C(F)(F)F)CC1	-1.8	1.6	-1.2	8.3	2.8	0.0
CC(C)C#Cc1ccc([C@@H]2[C@H]3CN(C(=O)C4CCCCC4)CC(=O)N3[C@H]2CO)cc1	.	5.9	.	7.8	.	0.1
Cc1ccc(-n2ncc(C(=O)Nc3cc(Cl)cc(Cl)c3)c2C2CCNCC2)cc1C	-4.0	62.4*	-6.0	33.3	5.7	0.2
CC(C)=CCN(C(=O)C#Cc1ccccc1)[C@H](CO)c1ccccc1	.	41.9	.	.	.	.
C[C@@H]1CN([C@H](C)CO)S(=O)(=O)c2ccc(C#C[C@@H](C)O)cc2O[C@H]1CN(C)C(=O)Cc1ccccn1	.	-6.5	.	20.0	.	0.3
O=C(NC[C@H]1[C@H](c2ccccc2)[C@H](CO)N1Cc1ccccn1)C1CCCC1	.	-8.6	.	4.6	-19.7	0.2
CCCCC(CC)CO (stereo unspecified)	2.9	-3.2	9.5	.	.	.
COc1ccc2cc3c(N)nn(C(=O)Cc4ccc(Cl)cc4)c3nc2c1	-7.0	-1.4	24.3	.	1.3	0.0
CC(C)(C)C(=O)Nc1ccc(NC(=O)c2ccco2)nc1	104.0*	88.0*	85.3*	98.4*	4.9	0.0
COc1ccc(CN(C)C[C@H]2Oc3ccc(NC(=O)NC4CCCCC4)cc3CC(=O)N([C@H](C)CO)C[C@@H]2C)cc1	.	.	.	-5.1	.	0.3
CC(=O)c1cccc(NC(=O)/C=C/c2ccc([N+](=O)[O-])s2)c1	84.3*	47.6	31.5	14.9	-2.0	0.6
CN(Cc1cccs1)c1ncnc2sccc12	13.2	.	25.0	.	-9.4	.
COc1cc(NC(=O)c2cc3ccccc3cc2O)c(OC)cc1Cl	67.4*	-10.2	45.5	34.8	-2.8	0.1
O=C(Nc1cccc(S(=O)(=O)N2CCCCCC2)c1)c1cc(=O)c2ccccc2o1	62.5*	2.1	20.2	22.7	0.5	0.0
C=CCn1c(SCC(=O)Nc2ccccc2C)nc2sc(C)c(C)c2c1=O	9.2	.	1.3	.	.	.
COc1ccc(C(=O)c2coc3ccc(O)cc23)cc1	56.1*	-30.2	-8.9	37.4	4.8	0.0
CCCNC(=O)N[C@H]1CC[C@H](CCn2cc(C3CC3)nn2)O[C@@H]1CO	.	-9.3	.	5.8	9.5	0.5
Cc1ccc2c(c1)[nH]c1c(N3CCN(Cc4ccccc4)CC3)ncnc12	96.0*	.	67.8*	.	-10.8	.
